An excerpt weighted towards active compounds, which were near 3.1% of everything screened.
Insulin prom up – insulin promoter activators in MIN6 cells, imaging, high-content screening, mouse beta cells. hit rate 0.3% among 190,000. z-score at 5 µM. MIN6 insulin promoter-GFP reporter; active compounds read high. AID 1625, 2009;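 active means z-score above 3 at 5 µM with at least 500 cells counted in the well; inconclusive means wells under 500 cells, flagged as cytotoxic or low count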
BB579 growth dn – growth inhibitors of yeast BB579 in restrictive medium, primary screen, yeast lifespan-shortening project, S. cerevisiae; OD615, 48 h; inhibition, % at 10 µM; hit rate 0.51% among 140,000; AID 804, 2007;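 active means inhibition above a set limit, 3 SD over the mean compound inhibition, cut at about 44% in these data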
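controls = amphotericin B 10 µg/mL, positive | assay system = DeaD yeast strain BB579 | schedule = 48 h compound exposure at 30 °C after 4 h preincubation | detection = OD615 turbidity measurement | medium = restrictive CSMM-D medium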
RAM inhibit – inhibitors of the yeast RAM network, primary screen, dse1pr::URA3 reporter, 5-FOA selection. S. cerevisiae dse1pr::URA3 reporter, 5-FOA growth OD615, 2 d; analog-sensitive cbk1-as2 kinase mutant strain. inhibition, % at 50 µM. hit rate 1.8% among 190,000. AID 868, 2007;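 active means inhibition above a set limit, 3 SD over mean compound inhibition, cut at about 8.4% in these data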;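 further: 0% = DMSO-only wells with no growth and 100% = 10 µM 1-NA-PP1 full growth; inhibition rescues growth on 5-FOA so higher OD means more RAM inhibition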
Insulin prom inh – inhibitors of insulin promoter-driven GFP, primary screen, imaging, TRM-6 cells (human fetal islet line), eGFP reporter, cell count; AID 1273, 2008; hit rate 0.9% among 130,000; inhibition, % at 2 µM; reporter expression induced with tamoxifen;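 active means inhibition above the mean plus 3 SD, with well images judged a real hit on visual review, cut at about 60% in these data, passing the limit was not always enough; inconclusive means inhibition over the cutoff but images rejected on review; inactive means inhibition not above the cutoff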
Yeast life ext – compounds extending yeast replicative lifespan, primary screen, S. cerevisiae, OD615. S. cerevisiae growth with nicotinamide; deaD strain in restrictive glucose medium. inhibition of the nicotinamide effect, % at 10 µM. hit rate 0.68% among 130,000. AID 775, 2007;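 active means inhibition above a set limit, placed 3 SD over the median of all compounds, cut at about 26% in these data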;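 further: 0% = nicotinamide-treated wells and 100% = cells grown without nicotinamide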
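assay system = DeaD-strain S. cerevisiae | buffer or medium = restrictive glucose medium | reagent = 1.5 mM nicotinamide | compound = 10 µM single point, 0.25% DMSO | incubation = 48 h compound exposure at 30 °C, humidified | signal = OD615 measurement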
* = called active by the depositor; ? = inconclusive; . = no result given.

SMILES | Insulin prom up | BB579 growth dn | RAM inhibit | Insulin prom inh | Yeast life ext
Cc1cc2c3c(ccc(C)c3n1)N=CN2c1ccccc1 | -0.39 | 24 | 2 | 81* | -5
CCCOc1ccc(OCCn2nc(C(=O)O)c3ccccc3c2=O)cc1 | -0.68 | . | 9.6* | -40 | .
CC(Oc1ccc(-c2ccccc2)c(F)c1)c1ccn(S(=O)(=O)c2ccc(F)cc2)n1 (configuration not stated) | -2.5 | -27 | 9.4* | -42 | 1
O=C(N/N=C\c1cn(-c2ccccc2)nc1-c1ccccc1)c1ccc(Br)o1 | 3.2* | -47 | 1 | -73 | -20
CCC(=O)NC(/C=C/c1ccccc1)c1cc([N+](=O)[O-])c2cccnc2c1O (configuration not stated) | 1.2 | -3 | 11* | . | -3
CCOc1ccc(C(C)=O)cc1CSc1nc2nc(C)cc(C)n2n1 | 0.03 | . | 1 | . | .
CCOC(=O)c1c(-c2cccs2)csc1NC(=O)C(C)(C)C | 0.33 | -23 | 8.6* | -23 | -11
Cc1ccc(SCCNC(=S)Nc2ccccc2)cc1 | -0.35 | -40 | 1 | 3 | -14
O=C(Nc1nnc(-c2ccccc2)o1)Nc1ccc(F)cc1F | -0.39 | . | 2 | 12 | .
COc1cc(C(c2sc3nc(C)nn3c2O)N2CCOCC2)cc(OC)c1OC (configuration not stated) | 0 | -18 | 1 | . | -5
CCOC(=O)C1=C(C)N(c2ccc(C)c(C)c2)C(=O)/C1=C\c1ccco1 | -0.58 | -19 | 11* | 38 | -10
Cc1ccc(NC(=O)C2CCCN2S(=O)(=O)c2ccc3c(c2)n(C)c(=O)c(=O)n3C)cc1C (configuration not stated) | 0.41 | -17 | 4 | -66 | 10
COc1ccc(C2=NN(C(=O)/C=C/c3ccccc3)C(c3ccccc3)C2)c(OC(C)=O)c1 (configuration not stated) | . | -47 | 7 | . | 6
O=C(CCSc1ccccc1Cl)Nc1cccc([N+](=O)[O-])c1 | -0.05 | -60 | 8.9* | 6 | -6
O=C(NCCOc1ccccc1)c1ccccc1[N+](=O)[O-] | 0.48 | . | -1 | -456 | .
O=C(NN=C1CCCCCCCCCCC1)c1ccccc1F | 0.06 | -10 | 4 | -53 | -3
Cc1cc(C(=O)NCC2COc3ccccc3O2)c2ccccc2n1 (configuration not stated) | . | . | 0 | 83* | .
Fc1cccc(CN2CCN(c3nc4nonc4nc3NC3CC3)CC2)c1 | -0.45 | . | 1 | -24 | .
CCOC(=O)c1cnc(SC)nc1Oc1cccc(NS(=O)(=O)c2ccccc2)c1 | 2 | -14 | 6 | 30 | 3
COc1ccccc1Nc1nc(-c2ccccc2O)nc2ccccc12 | -0.17 | . | 4 | . | .
CCN(CC)Cc1c(O)ccc2c([N+](=O)[O-])c(C)n(-c3ccc(OC)cc3)c12 | . | -52 | 4 | 78* | .
Cc1cccc(C=Nc2ccc3c(c2)oc2ccccc23)c1O | 0.75 | -7 | 1 | . | -2
O=[N+]([O-])c1ccccc1CSc1nc2ccccc2o1 | -0.12 | -59 | 1 | 0 | -4
Cc1nn(C)cc1/C=N\NC(=O)c1ccc2c(c1)c(C)c(C)n2Cc1ccccc1 | . | -61 | 0 | 19 | -8
CCN(C(=O)CSc1nc2cc(C(=O)OC)ccc2c(=O)n1Cc1ccco1)c1cccc(C)c1 | 4.5* | -6 | 7 | . | -4
SMILES | Insulin prom up | BB579 growth dn | RAM inhibit | Insulin prom inh | Yeast life ext
CCC(c1nc2ccccc2c(=O)n1CCN1CCOCC1)N1C(=O)c2ccccc2C1=O (configuration not stated) | 0.61 | -18 | 1 | 66* | -8
COCCN(CCOC)Cc1cc(=O)oc2cc3c(cc12)CCC3 | 3.1* | -27 | -1 | 8 | -4
COc1c(OC(C)=O)ccc(/C=C/c2ccc3cccc(OCc4ccccc4)c3n2)c1[N+](=O)[O-] | -0.69 | -39 | 7 | -52 | 6
COC(=O)CCC(=O)c1oc2ccccc2c1NC(=O)CCCN1C(=O)c2ccccc2C1=O | 1.1 | -40 | 8.9* | 38 | 26
Oc1ccc(/C=N/NC(=S)NCc2ccco2)cc1 | 0.43 | -12 | 1 | -13 | -16
O=CNC(n1cnc2c(N3CCOCC3)ncnc21)C(Cl)(Cl)Cl (configuration not stated) | -1.2 | . | . | . | .
N#Cc1ccsc1NC(=O)CN1CCN(c2ccccn2)CC1 | -2 | -28 | 1 | -51 | -2
Cc1ccc(C)c(NC(=O)C(C)CC2COCCO2)c1 (configuration not stated) | 3.5* | -5 | -1 | . | -15
COc1ccc(C(=O)c2cc(C(C)=O)c(Nc3ccccc3)s2)cc1 | -0.96 | -45 | 9.1* | -4 | -4
Cn1c(Sc2ccc(Cl)cc2)c(C=O)c2ccccc21 | -0.91 | -20 | 9.8* | 41 | -15
N#CCC(CNc1ncc(C(F)(F)F)cc1Cl)OC(=O)c1ccc(Cl)cc1Cl (configuration not stated) | -0.43 | -41 | 9.6* | -19 | -22
Cc1oc2c(cc(NS(=O)(=O)c3ccc4c5c(cccc35)C(=O)N4)c3ccccc32)c1C(=O)OC(C)C | -1 | -41 | 9.2* | -35 | -2
CCCCC(=O)Nc1sc2c(c1C(=O)OCC)CCC(C=O)=C2Cl | 1.2 | -17 | 9.2* | . | -1
CC1C(Br)C(=O)NC(=O)N1Cc1ccccc1 (configuration not stated) | 0.17 | . | 2 | . | .
Cc1cc(Cl)ccc1OCC(=O)N(Cc1ccco1)C1CCS(=O)(=O)C1 (configuration not stated) | -0.43 | . | . | . | .
Cc1noc(C)c1CS(=O)(=O)c1ccc(Br)cc1 | 3.2* | 1 | 1 | 3 | 56*
CCOC(=O)c1cc2cc([N+](=O)[O-])cc(OC)c2oc1=O | 0.36 | . | 0 | 60 | .
COc1ccc(C=C(c2ccc(OC)cc2)c2ccc(OC)cc2)cc1 | 0.29 | -67 | 8.5* | 39 | -2
COc1ccc(OCCC(=O)OCC(=O)NCCC2=CCCCC2)cc1 | . | . | 0 | . | .
CC(=O)Nc1ccc(NC(=O)CCC(=O)OCC(=O)c2cccc([N+](=O)[O-])c2)cc1 | . | . | 1 | . | .
Oc1c(Cl)cc(Cl)c2cccnc12 | . | . | -1 | -9 | .
C=C(C)C(=O)Nc1cccc(C2=NOC3(C2)C[C@H](C(N)=O)N(C(=O)/C=C/C)C3)c1 (some centres not stated) | 1.4 | . | . | . | .
CCOc1cc(C)c(C(C)C)cc1S(=O)(=O)NCc1ccccn1 | -0.45 | -45 | 3 | 38 | 59*
Cc1cc(-c2cccs2)c2c(N)c(C(=O)c3ccc4c(c3)OCO4)sc2n1 | 4.7* | -16 | 5 | . | -6
CS(=O)(=O)N1CCN(C(=O)c2c(F)cccc2F)CC1 | 0.45 | 23 | 1 | 19 | -22
CCc1ccc(/C=N/n2c(C)cc(C)c(C#N)c2=O)cc1 | -0.02 | 1 | 0 | 39 | -4
CCSc1nc2ccccc2n1S(=O)(=O)c1ccccc1 | 1.6 | 46* | 1 | . | -11
CCN1CCN(c2ccc(S(=O)(=O)N3CCCC3)cn2)CC1 | 1 | . | 3 | 0 | .

Compound activity (PubChem)
